This passage reports GI50 results from ChEMBL document CHEMBL1955829, “Synthesis and biological evaluation of 4β-sulphonamido and 4β-[(4'-sulphonamido)benzamide]podophyllotoxins as DNA topoisomerase-IIα and apoptosis inducing agents” (2012).

SMILES strings stand for the structures.

As a reminder, the GI50 is the concentration giving 50% growth inhibition.

For one test, the system named is ZR-75-1. Put plainly: Growth inhibition of human ZR-75-1 cells after 48 hrs by sulforhodamine B assay. Type of test: functional. To be noted: ZR-75-1, 48 h. The method, boiled down:
(§1)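 Cells grown in DMEM with 10% FBS and 2 mM L-glutamine, plated at densities set by doubling time, and held 24 h before dosing. Exposure was 48 h to 0.1, 1, 10 and 100 µM in triplicate wells. Cells fixed with cold TCA (final 10%) 60 min at 4 °C and stained with 0.4% SRB 20 min. Bound dye eluted in 10 mM Tris base and read at 540 nm (690 nm reference). GI50 is the concentration giving 50% reduction in net protein gain versus control; values are the mean of three determinations.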
(The SRB assay estimates cell density from bound dye.)
Compound `COc1cc([C@@H]2c3cc4c(cc3[C@@H](NS(=O)(=O)c3ccc(-c5ccccc5)cc3)[C@H]3COC(=O)[C@H]23)OCO4)cc(OC)c1OC` yielded a GI50 of 2300 nM.

For the compound `COc1cc([C@@H]2c3cc4c(cc3[C@@H](NS(=O)(=O)c3sc(NC(C)=O)nc3C)[C@H]3COC(=O)[C@H]23)OCO4)cc(OC)c1OC`, halving of growth (GI50) required 170 nM.

`COc1cc([C@@H]2c3cc4c(cc3[C@@H](NS(=O)(=O)c3ccc(S(=O)(=O)c5ccccc5)s3)[C@H]3COC(=O)[C@H]23)OCO4)cc(OC)c1OC`: the GI50 is 2110 nM.

In the case of `COc1cc([C@@H]2c3cc4c(cc3[C@@H](NC(=O)c3ccc(NS(=O)(=O)c5cccc6nsnc56)cc3)[C@H]3COC(=O)[C@H]23)OCO4)cc(OC)c1OC`, growth was halved (GI50) at 2230 nM.

The subject of a further test is MCF7. Put plainly: Growth inhibition of human MCF7 cells after 48 hrs by sulforhodamine B assay. Type of test: functional. Particulars: MCF7, 48 h. The method in brief: as §1
Take `COc1cc([C@@H]2c3cc4c(cc3[C@@H](NS(=O)(=O)c3ccc(-c5ccccc5)cc3)[C@H]3COC(=O)[C@H]23)OCO4)cc(OC)c1OC`: the GI50 is 2610 nM.

As for `COc1cc([C@@H]2c3cc4c(cc3[C@@H](NS(=O)(=O)c3sc(NC(C)=O)nc3C)[C@H]3COC(=O)[C@H]23)OCO4)cc(OC)c1OC`, it took 150 nM to inhibit growth by half (GI50).

`COc1cc([C@@H]2c3cc4c(cc3[C@@H](NS(=O)(=O)c3ccc(S(=O)(=O)c5ccccc5)s3)[C@H]3COC(=O)[C@H]23)OCO4)cc(OC)c1OC` gave a GI50 of 140 nM.

Turning to `COc1cc([C@@H]2c3cc4c(cc3[C@@H](NC(=O)c3ccc(NS(=O)(=O)c5cccc6nsnc56)cc3)[C@H]3COC(=O)[C@H]23)OCO4)cc(OC)c1OC`, the GI50 stood at 170 nM.

The next test has as its system KB. Put plainly: Growth inhibition of human KB cells after 48 hrs by sulforhodamine B assay.
Conditions: not given
Type of test: functional. The method, boiled down:
as §1
As for `COc1cc([C@@H]2c3cc4c(cc3[C@@H](NS(=O)(=O)c3sc(NC(C)=O)nc3C)[C@H]3COC(=O)[C@H]23)OCO4)cc(OC)c1OC`, the GI50 was determined as 170 nM.

For `COc1cc([C@@H]2c3cc4c(cc3[C@@H](NS(=O)(=O)c3ccc(S(=O)(=O)c5ccccc5)s3)[C@H]3COC(=O)[C@H]23)OCO4)cc(OC)c1OC`, growth was halved (GI50) at 2110 nM.

Tested on in the next test: not listed separately
Put plainly: Growth inhibition of human DWD cells after 48 hrs by sulforhodamine B assay. Type of test: functional.
Conditions: not given
The method, boiled down: as §1
`COc1cc([C@@H]2c3cc4c(cc3[C@@H](NS(=O)(=O)c3ccc(-c5ccccc5)cc3)[C@H]3COC(=O)[C@H]23)OCO4)cc(OC)c1OC` yielded a GI50 of 2210 nM.

With `COc1cc([C@@H]2c3cc4c(cc3[C@@H](NS(=O)(=O)c3sc(NC(C)=O)nc3C)[C@H]3COC(=O)[C@H]23)OCO4)cc(OC)c1OC`, growth was halved (GI50) at 140 nM.

In turn, `COc1cc([C@@H]2c3cc4c(cc3[C@@H](NS(=O)(=O)c3ccc(S(=O)(=O)c5ccccc5)s3)[C@H]3COC(=O)[C@H]23)OCO4)cc(OC)c1OC` displayed a GI50 of 2610 nM.

Turning to `COc1cc([C@@H]2c3cc4c(cc3[C@@H](NC(=O)c3ccc(NS(=O)(=O)c5cccc6nsnc56)cc3)[C@H]3COC(=O)[C@H]23)OCO4)cc(OC)c1OC`, halving of growth (GI50) required 2800 nM.

A further test relates to COLO 205. Put plainly: Growth inhibition of human COLO205 cells after 48 hrs by sulforhodamine B assay. Type of test: functional. To be noted: COLO 205, 48 h. The method in brief: as §1
`COc1cc([C@@H]2c3cc4c(cc3[C@@H](NS(=O)(=O)c3ccc(-c5ccccc5)cc3)[C@H]3COC(=O)[C@H]23)OCO4)cc(OC)c1OC` came in with a GI50 of 2710 nM.

The compound `COc1cc([C@@H]2c3cc4c(cc3[C@@H](NS(=O)(=O)c3sc(NC(C)=O)nc3C)[C@H]3COC(=O)[C@H]23)OCO4)cc(OC)c1OC` registered a GI50 of 110 nM.

In a further test the test system is A549. Put plainly: Growth inhibition of human A549 cells after 48 hrs by sulforhodamine B assay. Particulars: A549, 48 h. Type of test: functional. The method, boiled down:
as §1
Take `COc1cc([C@@H]2c3cc4c(cc3[C@@H](NS(=O)(=O)c3ccc(-c5ccccc5)cc3)[C@H]3COC(=O)[C@H]23)OCO4)cc(OC)c1OC`: the GI50 was 2000 nM.

In turn, `COc1cc([C@@H]2c3cc4c(cc3[C@@H](NS(=O)(=O)c3sc(NC(C)=O)nc3C)[C@H]3COC(=O)[C@H]23)OCO4)cc(OC)c1OC` had a GI50 of 120 nM.

A further test relates to HOP-62. Put plainly: Growth inhibition of human HOP62 cells after 48 hrs by sulforhodamine B assay. Type of test: functional. To be noted: HOP-62, 48 h. The method, boiled down: as §1
On to `COc1cc([C@@H]2c3cc4c(cc3[C@@H](NS(=O)(=O)c3ccc(-c5ccccc5)cc3)[C@H]3COC(=O)[C@H]23)OCO4)cc(OC)c1OC`, for which growth was halved (GI50) at 2010 nM.

With `COc1cc([C@@H]2c3cc4c(cc3[C@@H](NS(=O)(=O)c3sc(NC(C)=O)nc3C)[C@H]3COC(=O)[C@H]23)OCO4)cc(OC)c1OC`, the GI50 was determined as 160 nM.

Compound `COc1cc([C@@H]2c3cc4c(cc3[C@@H](NC(=O)c3ccc(NS(=O)(=O)c5cccc6nsnc56)cc3)[C@H]3COC(=O)[C@H]23)OCO4)cc(OC)c1OC` yielded a GI50 of 2910 nM.

The test system of another test is A2780. Put plainly: Growth inhibition of human A2780 cells after 48 hrs by sulforhodamine B assay. Type of test: functional. Particulars: A2780, 48 h. The method in brief:
as §1
Compound `COc1cc([C@@H]2c3cc4c(cc3[C@@H](NS(=O)(=O)c3ccc(-c5ccccc5)cc3)[C@H]3COC(=O)[C@H]23)OCO4)cc(OC)c1OC` returned a GI50 of 2110 nM.

The compound `COc1cc([C@@H]2c3cc4c(cc3[C@@H](NS(=O)(=O)c3sc(NC(C)=O)nc3C)[C@H]3COC(=O)[C@H]23)OCO4)cc(OC)c1OC` gave a GI50 of 150 nM.

Turning to `COc1cc([C@@H]2c3cc4c(cc3[C@@H](NS(=O)(=O)c3ccc(S(=O)(=O)c5ccccc5)s3)[C@H]3COC(=O)[C@H]23)OCO4)cc(OC)c1OC`, the GI50 was found to be 2300 nM.

The compound `COc1cc([C@@H]2c3cc4c(cc3[C@@H](NC(=O)c3ccc(NS(=O)(=O)c5cccc6nsnc56)cc3)[C@H]3COC(=O)[C@H]23)OCO4)cc(OC)c1OC` had a GI50 of 2110 nM.
